Measured values as given in ChEMBL document CHEMBL1152805, “Dual inhibitors of phosphodiesterase-4 and serotonin reuptake” (J Med Chem, 2009).
Active and inactive are the calls of the source. No cut-off for these calls is given here.

How the values were obtained:
[1] = target: 3',5'-cyclic-AMP phosphodiesterase 4B (Homo sapiens, UniProt Q07343); experiment: Inhibition of human recombinant PDE4B3 assessed as inhibition of cAMP hydrolysis
[2] = test system: Liver microsomes; experiment: Metabolic stability in human liver microsomes assessed as half life after 60 mins by HPLC in presence of NADPH; type: ADME, Microsome; conditions: 1 h
Summary of the method: (§1)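 Liver microsomes (0.5 mg protein) in potassium phosphate buffer, pH 7.4, with an NADPH-generating system (NADP+, glucose-6-phosphate, G6P dehydrogenase), DETAPAC and MgCl2. Test compound added at 40 µM and incubated at 37 °C with shaking. Samples stopped with CH2Cl2/2-propanol at 0, 10, 25, 40 and 60 min. Substrate loss measured by HPLC and half-life calculated.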

[3] = test system: Mus musculus; experiment: Antidepressant activity in ICR mouse assessed as decrease in immobility duration at 0.5 umol/kg, ip administered 30 mins prior to test by forced swimming test; type: functional, organism-based
Summary of the method: (§2)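 Male ICR mice (26.2 ± 0.3 g), 12 h light cycle. Drug in 0.9% saline with 5% DMSO, given i.p. 30 min before the forced-swim test. Lower doses were tested first, then higher doses 1 week later after re-randomization. Swim pretest on 2 successive days, test 24 h later: 6 min in a cylinder with 28 cm of water at 23 ± 1°C, recording immobility. n = 9–11; ANOVA with Dunnett's test.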

[4] = Metabolic stability in mouse liver microsomes assessed as half life at 40 uM after 60 mins by HPLC in presence of NADPH; type: ADME, Microsome; conditions: 1 h; summary of the method: as §1
[5] = test system: Mus musculus; experiment: Antidepressant activity in BALB/c mouse assessed as decrease in immobility duration at 1 mg/kg, ip administered 23 hrs, 5 hrs and 1 hr prior to test measured after 4 weeks by forced swimming test; type: functional, organism-based; design: dose 1 mg/kg
Summary of the method: (§3)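 Male Balb/c mice (22.4 ± 0.1 g), second session run 4 weeks after the first. Drug in 0.9% saline with 5% DMSO (vehicle alone as control), given i.p. 23, 5 and 1 hr before the forced-swim test, with no pretest training. Each mouse was placed 6 min in a water-filled cylinder (23 ± 1°C) and immobility duration recorded. n = 10–11; one-way ANOVA with Dunnett's test.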

[6] = target: 3',5'-cyclic-AMP phosphodiesterase 4A (Homo sapiens, UniProt P27815); experiment: Inhibition of human recombinant PDE4A1 assessed as inhibition of cAMP hydrolysis
Sequence of 3',5'-cyclic-AMP phosphodiesterase 4A (P27815 whole entry): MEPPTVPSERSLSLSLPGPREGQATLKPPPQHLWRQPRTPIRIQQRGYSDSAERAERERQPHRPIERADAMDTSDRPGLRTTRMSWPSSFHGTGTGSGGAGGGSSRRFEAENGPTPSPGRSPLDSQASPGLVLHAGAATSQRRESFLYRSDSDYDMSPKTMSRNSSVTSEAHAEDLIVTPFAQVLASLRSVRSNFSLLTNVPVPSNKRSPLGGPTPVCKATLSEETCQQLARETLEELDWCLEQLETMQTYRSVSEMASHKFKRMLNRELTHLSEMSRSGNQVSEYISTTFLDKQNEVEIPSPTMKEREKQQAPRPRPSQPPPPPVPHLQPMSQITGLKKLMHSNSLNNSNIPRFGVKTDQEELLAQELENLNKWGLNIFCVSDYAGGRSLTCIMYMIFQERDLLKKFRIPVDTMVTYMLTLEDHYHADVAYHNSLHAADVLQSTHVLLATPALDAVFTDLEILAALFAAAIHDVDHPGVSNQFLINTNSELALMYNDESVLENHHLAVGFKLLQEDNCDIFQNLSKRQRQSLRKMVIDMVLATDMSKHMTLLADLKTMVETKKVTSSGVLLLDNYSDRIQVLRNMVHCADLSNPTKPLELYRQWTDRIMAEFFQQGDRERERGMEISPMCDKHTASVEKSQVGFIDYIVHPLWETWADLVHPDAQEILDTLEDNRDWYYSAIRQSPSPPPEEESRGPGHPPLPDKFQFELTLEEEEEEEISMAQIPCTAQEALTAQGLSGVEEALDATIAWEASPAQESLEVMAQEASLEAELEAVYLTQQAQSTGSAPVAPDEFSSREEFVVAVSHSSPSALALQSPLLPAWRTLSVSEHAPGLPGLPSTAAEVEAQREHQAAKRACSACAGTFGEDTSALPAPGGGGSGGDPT

[7] = test system: Mus musculus; experiment: Antidepressant activity in ICR mouse assessed as decrease in immobility duration at 5 umol/kg, ip administered 30 mins prior to test after 1 week by forced swimming test; type: functional, organism-based; summary of the method: as §2
[8] = test system: Mus musculus; experiment: Antidepressant activity in BALB/c mouse assessed as decrease in immobility duration at 37.4 umol/kg, ip administered 23 hrs, 5 hrs and 1 hr prior to test measured after 4 weeks by forced swimming test; type: functional, organism-based; summary of the method: as §3
[9] = test system: Mus musculus; experiment: Antidepressant activity in ICR mouse assessed as decrease in immobility duration at 10 umol/kg, ip administered 30 mins prior to test after 1 week by forced swimming test; type: functional, organism-based; summary of the method: as §2
[10] = test system: Mus musculus; experiment: Antidepressant activity in ICR mouse assessed as decrease in immobility duration at 1 umol/kg, ip administered 30 mins prior to test by forced swimming test; type: functional, organism-based; summary of the method: as §2
[11] = target: T1, Sodium-dependent dopamine transporter (Homo sapiens, UniProt Q01959); experiment: Displacement of [3H]dopamine from human recombinant DAT expressed in HEK293 cells by scintillation counting; type: cell-based
T1 sequence (Q01959 whole entry): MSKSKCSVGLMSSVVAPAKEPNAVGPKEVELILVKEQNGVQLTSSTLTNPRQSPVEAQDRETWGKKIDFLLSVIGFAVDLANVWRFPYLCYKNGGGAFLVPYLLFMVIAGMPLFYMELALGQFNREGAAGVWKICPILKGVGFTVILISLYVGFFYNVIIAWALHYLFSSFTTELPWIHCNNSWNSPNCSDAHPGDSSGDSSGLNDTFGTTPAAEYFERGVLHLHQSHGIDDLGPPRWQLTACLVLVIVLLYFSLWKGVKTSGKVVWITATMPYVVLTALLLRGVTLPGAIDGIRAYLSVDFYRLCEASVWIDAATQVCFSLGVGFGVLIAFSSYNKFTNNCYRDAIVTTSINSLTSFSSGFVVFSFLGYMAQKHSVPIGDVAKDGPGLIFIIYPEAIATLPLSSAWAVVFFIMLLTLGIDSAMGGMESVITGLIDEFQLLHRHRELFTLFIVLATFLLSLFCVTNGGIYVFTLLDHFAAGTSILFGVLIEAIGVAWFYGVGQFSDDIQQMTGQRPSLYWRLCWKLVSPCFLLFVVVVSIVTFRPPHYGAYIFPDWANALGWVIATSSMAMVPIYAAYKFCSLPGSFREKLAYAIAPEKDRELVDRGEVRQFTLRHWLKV
Summary of the method: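 Suspended HEK-hDAT cells preincubated 10 min at 25 °C with test compound in Krebs-HEPES buffer. [3H]dopamine then added (20 nM final) for 10 min. Uptake stopped by filtration onto polyethylenimine-soaked GF/C filters, and radioactivity counted. Specific uptake defined with 5 µM mazindol. Triplicates, 3–4 experiments; Ki by Cheng-Prusoff.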

[12] = test system: Mus musculus; experiment: Antidepressant activity in ICR mouse assessed as decrease in immobility duration at 65 umol/kg, ip administered 30 mins prior to test by forced swimming test; type: functional, organism-based
[13] = test system: Mus musculus; experiment: Antidepressant activity in BALB/c mouse assessed as decrease in immobility duration at 32.3 umol/kg, ip administered 23 hrs, 5 hrs and 1 hr prior to test measured after 4 weeks by forced swimming test; type: functional, organism-based
Summary of the method: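 Male Balb/c mice received subchronic i.p. dosing at 23, 5 and 1 hr before the forced-swim test, with no pretest training. This session ran 4 weeks after the acute session. Vehicle was saline with 5% DMSO. The swim lasted 6 min in a cylinder of water 28 cm deep at 23 ± 1°C, scoring immobility duration. n = 10–11. One-way ANOVA with Dunnett's test.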

[14] = test system: Mus musculus; experiment: Antidepressant activity in ICR mouse assessed as decrease in immobility duration at 40 mg/kg, ip by forced swimming test; type: functional, organism-based; design: dose 40 mg/kg
[15] = test system: Mus musculus; experiment: Antidepressant activity in BALB/c mouse assessed as decrease in immobility duration at 20 mg/kg, ip administered 30 mins prior to test by forced swimming test; type: functional, organism-based; design: dose 20 mg/kg
Summary of the method: (§4)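 Acute dosing in male Balb/c mice (22.4 ± 0.1 g), i.p. 30 min before the forced-swim test. Vehicle was saline with 5% DMSO. Pretest swims were given on two successive days, then the test 24 h later. Each swim lasted 6 min in a cylinder of water 28 cm deep at 23 ± 1°C, scoring immobility (upright floating). n = 10–11. One-way ANOVA with Dunnett's test.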

[16] = test system: Mus musculus; experiment: Antidepressant activity in ICR mouse assessed as decrease in immobility duration at 0.5 mg/kg, ip by forced swimming test; type: functional, organism-based; design: dose 0.5 mg/kg
[17] = test system: Mus musculus; experiment: Antidepressant activity in ICR mouse assessed as decrease in immobility duration at 0.5 mg/kg, ip once a day for 8 days by forced swimming test; type: functional, organism-based; design: dose 0.5 mg/kg
[18] = test system: Mus musculus; experiment: Antidepressant activity in BALB/c mouse assessed as decrease in immobility duration at 37.4 umol/kg, ip administered 30 mins prior to test by forced swimming test; type: functional, organism-based
Summary of the method: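 Acute dosing in male Balb/c mice (22.4 ± 0.1 g). Drug in 0.9% saline with 5% DMSO, given i.p. 30 min before the forced-swim test. Swim pretest once daily on 2 successive days, then test 24 h later. Each session was 6 min in a cylinder filled to 28 cm with water at 23 ± 1°C, scoring immobility duration. n = 10–11; ANOVA with Dunnett's test.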

[19] = test system: Mus musculus; experiment: Antidepressant activity in BALB/c mouse assessed as decrease in immobility duration at 35.5 umol/kg, ip administered 30 mins prior to test by forced swimming test; type: functional, organism-based; summary of the method: as §4
[20] = target: T2, Sodium-dependent noradrenaline transporter (Homo sapiens, UniProt P23975); experiment: Displacement of [3H]norepinephrine from human recombinant NET expressed in HEK293 cells by scintillation counting; type: cell-based
T2 sequence (P23975 whole entry): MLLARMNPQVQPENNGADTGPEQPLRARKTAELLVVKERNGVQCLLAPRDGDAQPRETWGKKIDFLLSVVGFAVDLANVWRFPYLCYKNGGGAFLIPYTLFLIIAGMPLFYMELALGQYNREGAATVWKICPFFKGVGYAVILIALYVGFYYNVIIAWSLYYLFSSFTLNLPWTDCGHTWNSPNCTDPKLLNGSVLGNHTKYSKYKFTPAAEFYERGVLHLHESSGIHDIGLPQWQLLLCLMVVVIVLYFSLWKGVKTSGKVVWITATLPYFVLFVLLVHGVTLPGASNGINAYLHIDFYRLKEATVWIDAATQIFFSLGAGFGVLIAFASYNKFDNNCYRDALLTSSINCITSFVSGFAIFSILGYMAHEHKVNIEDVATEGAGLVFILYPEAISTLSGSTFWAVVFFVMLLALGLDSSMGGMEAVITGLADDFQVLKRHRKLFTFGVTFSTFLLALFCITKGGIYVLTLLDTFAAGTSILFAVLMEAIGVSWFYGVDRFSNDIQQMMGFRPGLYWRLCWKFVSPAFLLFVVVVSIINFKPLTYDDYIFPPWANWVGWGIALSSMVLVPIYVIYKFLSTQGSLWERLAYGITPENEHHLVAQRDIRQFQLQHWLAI

[21] = target: T2, Sodium-dependent noradrenaline transporter; experiment: Displacement of [125I]RTI-55 from human recombinant NET expressed in HEK293 cells by scintillation counting; type: cell-based
[22] = target: T1, Sodium-dependent dopamine transporter; experiment: Displacement of [125I]RTI-55 from human recombinant DAT expressed in HEK293 cells by scintillation counting; type: cell-based
[23] = target: 3',5'-cyclic-AMP phosphodiesterase 4D (Homo sapiens, UniProt Q08499); experiment: Inhibition of human recombinant PDE4D3
Sequence of 3',5'-cyclic-AMP phosphodiesterase 4D (Q08499 whole entry): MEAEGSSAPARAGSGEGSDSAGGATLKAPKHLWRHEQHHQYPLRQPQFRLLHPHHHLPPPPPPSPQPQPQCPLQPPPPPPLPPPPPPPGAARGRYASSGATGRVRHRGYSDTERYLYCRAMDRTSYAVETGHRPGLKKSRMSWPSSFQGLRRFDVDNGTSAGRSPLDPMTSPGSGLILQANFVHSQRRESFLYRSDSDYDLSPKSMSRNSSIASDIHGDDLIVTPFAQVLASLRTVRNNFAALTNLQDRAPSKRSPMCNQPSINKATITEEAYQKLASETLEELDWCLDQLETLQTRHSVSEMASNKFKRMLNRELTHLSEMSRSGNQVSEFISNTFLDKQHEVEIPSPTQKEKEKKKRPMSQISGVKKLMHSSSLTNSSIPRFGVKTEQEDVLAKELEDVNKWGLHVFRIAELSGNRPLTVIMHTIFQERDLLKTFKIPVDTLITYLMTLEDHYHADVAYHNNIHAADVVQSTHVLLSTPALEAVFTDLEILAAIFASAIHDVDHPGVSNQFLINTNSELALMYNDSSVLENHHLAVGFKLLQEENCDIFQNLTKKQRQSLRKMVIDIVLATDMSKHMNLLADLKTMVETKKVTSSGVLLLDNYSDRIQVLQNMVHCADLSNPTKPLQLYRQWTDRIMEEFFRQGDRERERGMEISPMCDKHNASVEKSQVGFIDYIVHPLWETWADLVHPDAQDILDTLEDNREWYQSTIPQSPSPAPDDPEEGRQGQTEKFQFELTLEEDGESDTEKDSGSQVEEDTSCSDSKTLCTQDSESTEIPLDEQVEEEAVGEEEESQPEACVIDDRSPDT

[24] = target: T3, Sodium-dependent serotonin transporter (Homo sapiens, UniProt P31645); experiment: biochemical; type: cell-based, HEK293
T3 sequence (P31645 whole entry): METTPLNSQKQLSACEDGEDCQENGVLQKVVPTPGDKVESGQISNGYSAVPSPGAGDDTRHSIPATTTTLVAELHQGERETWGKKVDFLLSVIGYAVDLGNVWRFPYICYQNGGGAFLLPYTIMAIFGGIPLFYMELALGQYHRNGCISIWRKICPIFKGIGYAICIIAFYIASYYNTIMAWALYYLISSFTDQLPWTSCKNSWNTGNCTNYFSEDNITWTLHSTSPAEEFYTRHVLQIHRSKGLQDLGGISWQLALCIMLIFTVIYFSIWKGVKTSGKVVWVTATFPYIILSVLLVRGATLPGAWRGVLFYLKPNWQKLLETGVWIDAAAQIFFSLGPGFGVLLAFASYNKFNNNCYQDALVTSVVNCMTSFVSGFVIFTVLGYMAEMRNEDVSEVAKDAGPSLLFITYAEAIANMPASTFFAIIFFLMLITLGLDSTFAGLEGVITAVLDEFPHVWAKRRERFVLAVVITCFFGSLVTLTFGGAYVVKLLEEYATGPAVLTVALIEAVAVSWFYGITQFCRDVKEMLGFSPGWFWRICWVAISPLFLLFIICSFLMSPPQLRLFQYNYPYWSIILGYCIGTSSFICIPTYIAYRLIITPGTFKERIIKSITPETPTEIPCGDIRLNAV

[25] = target: T3, Sodium-dependent serotonin transporter; type: cell-based, HEK293

Sequence of 3',5'-cyclic-AMP phosphodiesterase 4B (Q07343 whole entry): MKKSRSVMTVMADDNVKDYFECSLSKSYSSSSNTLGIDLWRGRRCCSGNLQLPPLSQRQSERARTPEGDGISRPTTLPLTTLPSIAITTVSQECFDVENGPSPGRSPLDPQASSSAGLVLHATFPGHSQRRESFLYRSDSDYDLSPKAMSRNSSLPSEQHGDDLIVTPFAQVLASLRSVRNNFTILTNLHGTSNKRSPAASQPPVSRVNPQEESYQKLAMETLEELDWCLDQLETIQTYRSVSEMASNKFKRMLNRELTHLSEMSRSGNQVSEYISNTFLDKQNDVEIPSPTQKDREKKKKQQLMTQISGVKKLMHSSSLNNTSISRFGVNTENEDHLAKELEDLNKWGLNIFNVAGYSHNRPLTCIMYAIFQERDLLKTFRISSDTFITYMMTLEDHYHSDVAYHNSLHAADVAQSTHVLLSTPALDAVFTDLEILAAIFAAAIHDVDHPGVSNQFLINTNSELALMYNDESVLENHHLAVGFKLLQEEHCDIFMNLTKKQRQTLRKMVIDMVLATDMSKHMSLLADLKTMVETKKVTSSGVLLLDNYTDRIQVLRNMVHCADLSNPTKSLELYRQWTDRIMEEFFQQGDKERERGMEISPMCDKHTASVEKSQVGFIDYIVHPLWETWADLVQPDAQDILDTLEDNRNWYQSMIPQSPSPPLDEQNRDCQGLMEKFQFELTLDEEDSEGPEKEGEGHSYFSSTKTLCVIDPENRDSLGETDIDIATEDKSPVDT

COc1ccc(C2=NNC(=O)C3CC=CCC23)cc1OC (configuration not stated)
Ki [1]: 250 nM
Stability [2]: Stable
Activity [3]: Active
t1/2 [4]: 3.522 h
Activity [5]: Active
Ki [6]: > 1000 nM
Activity [7]: Active
Activity [8]: Active
Activity [9]: Active
Activity [10]: Active

CNCCC1CCC(CCc2cc(F)ccc2OC)O1 (configuration not stated)
IC50 [11]: > 100000 nM

CNCCC(Oc1ccc(C(F)(F)F)cc1)c1ccccc1 (configuration not stated)
Activity [12]: Active
Activity [13]: inactive
Activity [14]: Active
Activity [15]: inactive

COc1ccc(C2CNC(=O)C2)cc1OC1CCCC1 (configuration not stated)
Activity [16]: inactive
Activity [17]: Active

COc1ccc(F)cc1CCC1CCC(CCN)O1 (configuration not stated)
Activity [18]: inactive
Activity [8]: inactive

COc1ccc(F)cc1CCCC1CCC(CCN)O1 (configuration not stated)
Activity [19]: inactive

COc1ccc(F)c(CCCC2CCC(CCNCCCCCN3N=C(c4ccc(OC)c(OC)c4)[C@H]4CC=CC[C@H]4C3=O)O2)c1 (mixture of isomers)
IC50 [11]: 5340 nM
IC50 [20]: 7440 nM
Ki [1]: 500 nM
Ki [21]: 7440 nM
Stability [2]: Stable
Stability [4]: Stable
Ki [6]: > 1000 nM
Ki [22]: 5340 nM
Ki [23]: 1.2 nM

COc1ccc(F)cc1CCC1CCC(CCNCCCCCN2N=C(c3ccc(OC)c(OC)c3)[C@H]3CC=CC[C@H]3C2=O)O1 (mixture of isomers)
IC50 [11]: 3560 nM
Ki [1]: 199 nM
Ki [24]: 156 nM
Stability [2]: Stable
Activity [3]: Active
t1/2 [4]: 2.565 h
IC50 [25]: 127 nM
Activity [5]: inactive
Ki [6]: > 1000 nM
Ki [22]: 2480 nM
Activity [7]: Active
Ki [23]: 2 nM
Activity [9]: Active
Activity [10]: Active

COc1ccc(C2=NN(CCCCCBr)C(=O)[C@@H]3CC=CC[C@H]23)cc1OC (racemic)
IC50 [11]: > 100000 nM
Ki [24]: > 100000 nM
IC50 [25]: > 100000 nM
Ki [22]: > 100000 nM
